Experimental data reported in ChEMBL document CHEMBL1275439, “Acquisition of a plasmid-borne blaOXA-58 gene with an upstream IS1008 insertion conferring a high level of carbapenem resistance to Acinetobacter baumannii” (2008).
Values after ≈ are worked out from the molar mass of the structure shown.

What was measured:
Type in all cases: functional
Escherichia coli [1] = assay: Antimicrobial activity against Escherichia coli DH5alpha by broth dilution test
Acinetobacter baumannii [2] = assay: Antimicrobial activity against Acinetobacter baumannii TVICU53 by broth dilution test
Procedure, shortened: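 MICs by broth dilution on automated susceptibility plates, or by agar dilution, read and interpreted per CLSI guidelines; carbapenem MICs confirmed by Etest. Clinical isolate tested against a panel of aminoglycosides, β-lactams, β-lactam/inhibitor combinations, carbapenems, ciprofloxacin, chloramphenicol and trimethoprim-sulfamethoxazole. E. coli ATCC 25922 and P. aeruginosa ATCC 27853 run as quality controls. All tests done in duplicate.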

Acinetobacter baumannii [3] = assay: Antimicrobial activity against Acinetobacter baumannii Ab290 by broth dilution test
Procedure, shortened: (§1)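 MICs determined by broth dilution on automated Sensititre susceptibility plates or by agar dilution, interpreted per CLSI guidelines. Carbapenem MICs confirmed by Etest. E. coli ATCC 25922 and P. aeruginosa ATCC 27853 served as quality-control strains. All tests done in duplicate.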

Acinetobacter baumannii [4] = assay: Antimicrobial activity against Acinetobacter baumannii Ab290 harboring TVICU53 plasmid by broth dilution test
Procedure, shortened: (§2)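 Recombinant plasmids were electroporated (2.5 kV, 25 µF) into electrocompetent cells harvested at exponential phase (OD600 0.5–0.7). Cells were recovered in SOC broth at 37°C for 1 h and selected on antibiotics. MICs were then read by Sensititre broth dilution or agar dilution per CLSI, with carbapenems confirmed by Etest. Tests were run in duplicate with ATCC 25922/27853 controls.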

Acinetobacter baumannii [5] = assay: Antimicrobial activity against Acinetobacter baumannii Ab290 containing plasmid harboring OXA-58-3 by broth dilution test; procedure, shortened: as §2
Acinetobacter baumannii [6] = assay: Antimicrobial activity against Acinetobacter baumannii Ab290 containing plasmid harboring OXA-58-4 by broth dilution test; procedure, shortened: as §2
Acinetobacter baumannii [7] = assay: Antimicrobial activity against Acinetobacter baumannii ATCC 15151T by broth dilution test; procedure, shortened: as §1
Acinetobacter baumannii [8] = assay: Antimicrobial activity against Acinetobacter baumannii ATCC 15151T containing plasmid harboring OXA-58-3 by broth dilution test; procedure, shortened: as §2
Escherichia coli [9] = assay: Antimicrobial activity against Escherichia coli DH5alpha harboring plasmid containing OXA-58-3 by broth dilution test
Escherichia coli [10] = assay: Antimicrobial activity against Escherichia coli DH5alpha harboring plasmid containing OXA-58-4 by broth dilution test

## C[C@@H](O)[C@H]1C(=O)N2C(C(=O)O)=C(S[C@@H]3CN[C@H](C(=O)N(C)C)C3)[C@H](C)[C@H]12 [MEROPENEM]
Escherichia coli [1]
  MIC: < 0.25 µg/mL
Acinetobacter baumannii [2]
  MIC: 16 µg/mL (≈ 41.7 µM)
Acinetobacter baumannii [3]
  MIC: 0.25 µg/mL (≈ 0.652 µM)
Acinetobacter baumannii [4]
  MIC: 16 µg/mL (≈ 41.7 µM)
Acinetobacter baumannii [5]
  MIC: 16 µg/mL (≈ 41.7 µM)
Acinetobacter baumannii [6]
  MIC: 0.5 µg/mL (≈ 1.3 µM)
Acinetobacter baumannii [7]
  MIC: 0.5 µg/mL (≈ 1.3 µM)
Acinetobacter baumannii [8]
  MIC: 32 µg/mL (≈ 83.4 µM)

## CC(C)(O/N=C(\C(=O)N[C@@H]1C(=O)N2C(C(=O)[O-])=C(C[n+]3ccccc3)CS[C@H]12)c1csc(N)n1)C(=O)O [CEFTAZIDIME]
Escherichia coli [1]
  MIC: < 0.12 µg/mL
Escherichia coli [9]
  MIC: < 0.12 µg/mL
Acinetobacter baumannii [2]
  MIC: 128 µg/mL (≈ 234 µM)
Acinetobacter baumannii [3]
  MIC: 4 µg/mL (≈ 7.32 µM)
Acinetobacter baumannii [4]
  MIC: 4 µg/mL (≈ 7.32 µM)
Acinetobacter baumannii [5]
  MIC: 4 µg/mL (≈ 7.32 µM)
Acinetobacter baumannii [7]
  MIC: 8 µg/mL (≈ 14.6 µM)
Acinetobacter baumannii [8]
  MIC: 8 µg/mL (≈ 14.6 µM)

## CC1(C)S[C@@H]2[C@H](NC(=O)[C@H](C(=O)O)c3ccsc3)C(=O)N2[C@H]1C(=O)O [TICARCILLIN]
Escherichia coli [1]
  MIC: 8 µg/mL (≈ 20.8 µM)
Escherichia coli [9]
  MIC: > 1020 µg/mL
Escherichia coli [10]
  MIC: 256 µg/mL (≈ 666 µM)
Acinetobacter baumannii [2]
  MIC: > 1020 µg/mL
Acinetobacter baumannii [3]
  MIC: 16 µg/mL (≈ 41.6 µM)
Acinetobacter baumannii [4]
  MIC: > 1020 µg/mL
Acinetobacter baumannii [5]
  MIC: > 1020 µg/mL
Acinetobacter baumannii [6]
  MIC: 256 µg/mL (≈ 666 µM)
Acinetobacter baumannii [7]
  MIC: 8 µg/mL (≈ 20.8 µM)
Acinetobacter baumannii [8]
  MIC: > 1020 µg/mL

## CO/N=C(\C(=O)N[C@@H]1C(=O)N2C(C(=O)O)=C(COC(N)=O)CS[C@H]12)c1ccco1 [CEFUROXIME]
Escherichia coli [1]
  MIC: 4 µg/mL (≈ 9.43 µM)
Escherichia coli [9]
  MIC: 4 µg/mL (≈ 9.43 µM)
Acinetobacter baumannii [2]
  MIC: > 128 µg/mL
Acinetobacter baumannii [3]
  MIC: 32 µg/mL (≈ 75.4 µM)
Acinetobacter baumannii [4]
  MIC: 32 µg/mL (≈ 75.4 µM)
Acinetobacter baumannii [5]
  MIC: 32 µg/mL (≈ 75.4 µM)
Acinetobacter baumannii [7]
  MIC: > 128 µg/mL

## CC1(C)S[C@@H]2[C@H](NC(=O)[C@H](N)c3ccc(O)cc3)C(=O)N2[C@H]1C(=O)O [AMOXICILLIN]
Escherichia coli [1]
  MIC: 8 µg/mL (≈ 21.9 µM)
Escherichia coli [9]
  MIC: > 256 µg/mL
Escherichia coli [10]
  MIC: > 256 µg/mL
Acinetobacter baumannii [2]
  MIC: > 256 µg/mL
Acinetobacter baumannii [3]
  MIC: 32 µg/mL (≈ 87.6 µM)
Acinetobacter baumannii [4]
  MIC: > 256 µg/mL
Acinetobacter baumannii [5]
  MIC: > 256 µg/mL
Acinetobacter baumannii [6]
  MIC: > 256 µg/mL
Acinetobacter baumannii [7]
  MIC: > 256 µg/mL

## CO/N=C(\C(=O)N[C@@H]1C(=O)N2C(C(=O)O)=C(COC(C)=O)CS[C@H]12)c1csc(N)n1 [CEFOTAXIME]
Escherichia coli [1]
  MIC: < 0.12 µg/mL
Acinetobacter baumannii [2]
  MIC: 64 µg/mL (≈ 141 µM)
Acinetobacter baumannii [3]
  MIC: 8 µg/mL (≈ 17.6 µM)
Acinetobacter baumannii [4]
  MIC: 8 µg/mL (≈ 17.6 µM)
Acinetobacter baumannii [5]
  MIC: 8 µg/mL (≈ 17.6 µM)
Acinetobacter baumannii [7]
  MIC: 16 µg/mL (≈ 35.1 µM)
Acinetobacter baumannii [8]
  MIC: 16 µg/mL (≈ 35.1 µM)

## C[C@@H](O)[C@H]1C(=O)N2C(C(=O)O)=C(SCCNC=N)C[C@H]12 [IMIPENEM ANHYDROUS]
Escherichia coli [1]
  MIC: 0.25 µg/mL (≈ 0.835 µM)
Escherichia coli [9]
  MIC: 2 µg/mL (≈ 6.68 µM)
Escherichia coli [10]
  MIC: 0.25 µg/mL (≈ 0.835 µM)
Acinetobacter baumannii [2]
  MIC: 64 µg/mL (≈ 214 µM)
Acinetobacter baumannii [3]
  MIC: 0.25 µg/mL (≈ 0.835 µM)
Acinetobacter baumannii [4]
  MIC: 32 µg/mL (≈ 107 µM)
Acinetobacter baumannii [5]
  MIC: 64 µg/mL (≈ 214 µM)
Acinetobacter baumannii [6]
  MIC: 1 µg/mL (≈ 3.34 µM)
Acinetobacter baumannii [7]
  MIC: 0.5 µg/mL (≈ 1.67 µM)
Acinetobacter baumannii [8]
  MIC: 32 µg/mL (≈ 107 µM)

## C[C@H]1[C@H](NC(=O)/C(=N\OC(C)(C)C(=O)O)c2csc(N)n2)C(=O)N1S(=O)(=O)O [AZTREONAM]
Escherichia coli [1]
  MIC: < 0.12 µg/mL
Escherichia coli [9]
  MIC: < 0.12 µg/mL
Acinetobacter baumannii [2]
  MIC: 64 µg/mL (≈ 147 µM)
Acinetobacter baumannii [4]
  MIC: 16 µg/mL (≈ 36.7 µM)
Acinetobacter baumannii [5]
  MIC: 16 µg/mL (≈ 36.7 µM)
Acinetobacter baumannii [7]
  MIC: 64 µg/mL (≈ 147 µM)
Acinetobacter baumannii [8]
  MIC: 128 µg/mL (≈ 294 µM)

## Cc1nnc(SCC2=C(C(=O)O)N3C(=O)[C@@H](NC(=O)Cn4cnnn4)[C@H]3SC2)s1 [CEFAZOLIN]
Escherichia coli [1]
  MIC: 4 µg/mL (≈ 8.8 µM)
Escherichia coli [9]
  MIC: 8 µg/mL (≈ 17.6 µM)
Acinetobacter baumannii [2]
  MIC: > 128 µg/mL
Acinetobacter baumannii [3]
  MIC: > 128 µg/mL
Acinetobacter baumannii [7]
  MIC: > 128 µg/mL
